Bioassay records as filed in PubChem.
M5 antag: human M5 muscarinic receptor antagonists, primary screen, CHO cells, Fluo-8 calcium fluorescence. CHO-hM5 cells, ACh EC80. inhibition, % at 3 µM. hit rate 0.59% among 360,000;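 active = inhibition above a per-plate cutoff, the mean of that plate's test compounds plus 3 SD, cut at about 27% in these data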
Target sequence (P08912 whole entry, looked up): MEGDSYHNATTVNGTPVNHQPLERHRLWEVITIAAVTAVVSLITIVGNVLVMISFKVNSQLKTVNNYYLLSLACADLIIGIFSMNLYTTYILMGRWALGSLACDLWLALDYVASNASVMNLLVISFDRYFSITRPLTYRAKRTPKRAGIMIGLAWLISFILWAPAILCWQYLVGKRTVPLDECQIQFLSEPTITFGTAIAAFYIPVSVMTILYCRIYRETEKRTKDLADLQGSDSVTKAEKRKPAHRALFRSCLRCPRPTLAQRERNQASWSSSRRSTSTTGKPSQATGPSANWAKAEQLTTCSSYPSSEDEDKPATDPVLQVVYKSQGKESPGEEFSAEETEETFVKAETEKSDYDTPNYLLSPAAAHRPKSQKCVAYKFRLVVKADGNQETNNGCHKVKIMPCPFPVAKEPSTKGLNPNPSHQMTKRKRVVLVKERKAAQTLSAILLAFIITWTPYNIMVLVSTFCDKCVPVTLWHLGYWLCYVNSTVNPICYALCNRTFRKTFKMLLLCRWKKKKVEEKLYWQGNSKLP
M1 ag parental: counter-screen for M1 agonists: effect in parental CHO-K1 cells | Fluo-8 calcium fluorescence; scaled to maximal ATP response, vehicle zero | activation, % at 3 µM | hit rate 0.48% among 360,000 | AID 602248, 2012; in the data active = activation above about 15%;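 also: untransfected CHO-K1 host cells lacking M1 receptor as counterscreen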
M5 ag: human M5 muscarinic receptor agonists, primary screen, CHO-K1 cells, Fluo-8 calcium fluorescence; CHO-K1 hM5 cells; 0% DMSO wells, 100% maximal acetylcholine response; hit rate 0.19% among 360,000; activation, % at 3 µM; Muscarinic acetylcholine receptor M5 (Homo sapiens), P08912; AID 624037, 2012;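 active = activation above the run's mean over test compounds plus 3 SD, cut at about 23% in these data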;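 also: signal is peak over basal fluorescence ratio across the kinetic read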
M1 PAM parental: nonselective calcium activators in parental CHO-K1 cells, primary screen, counter-screen for M1 PAM project, cell-based, Fluo-8 calcium fluorescence, full deck, 1536-well; ATP EC20; 0% at ATP EC20, 100% at ATP max; activation, % at 3 µM; hit rate 0.02% among 360,000; AID 602247, 2012;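 active = activation above the run cutoff, the mean activation of all test compounds plus 3 SD, cut at about 40% in these data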;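 also: peak over basal fluorescence ratio in a 140 s read after ATP addition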
CHO-K1 Ca antag: nonselective inhibitor or artifact in parental CHO-K1 cells | ATP-induced calcium, Fluo-8 fluorescence | inhibition, % at 3 µM | hit rate 0.6% among 360,000;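 active = inhibition above a per-plate cutoff, the plate's mean sample inhibition plus 3 SD, cut at about 24% in these data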
M5 PAM: human M5 muscarinic receptor positive allosteric modulators, primary screen, CHO-K1 cells, Fluo-8 calcium fluorescence. CHO-K1 hM5, ACh EC20 PAM; 0% = ACh EC20, 100% = ACh EC100. Muscarinic acetylcholine receptor M5 (Homo sapiens), P08912. AID 624038, 2012. activation, % at 3 µM. hit rate 0.3% among 360,000;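 active = activation above the run cutoff, the mean activation of all test compounds plus 3 SD, cut at about 18% in these data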
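Assay system: CHO-K1 hM5 cells. Also added: acetylcholine at EC20 concentration, added after compound. Dosing: 3 µM, single dose. Times: compound preincubation 140 s before EC20 acetylcholine addition. Signal: Fluo-8 calcium fluorescence. Measure: % activation relative to EC20 and EC100 ACh responses. Repeats: singlicate, one well per test compound.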
Each line names hits and unclear results; the compound was inactive in the other large screens; ! = not confirmed by another sample. Sampled rows, rich in hits. Any-hit rate of the full collection: about 1.7%.

COc1ccc(/C=N/NC(=O)CNc2n[nH]c(=O)[nH]c2=O)cc1OC	CHO-K1 Ca antag 26.9
O=[N+]([O-])c1ccc(NCc2ccc(Cl)cc2)nc1	none
O=C1NCCOC(=O)[C@H](Cc2ccc(F)cc2)C/C=C\C[C@@H]1CC(=O)N(CCO)Cc1ccccc1	none
O=C(NN=Cc1ccccc1C(=O)O)C(=O)NN=Cc1ccccc1C(=O)O	none
CCn1c(=O)n(CC(=O)NCc2ccccc2OC)c(=O)c2ccccc21	none
Cc1nc(-c2ccccc2)sc1C1(C)CC(c2ccc(OC(F)(F)F)cc2)=NO1 (stereo unspecified)	M5 PAM 18
Cc1cc2ncn(C3CC(=O)N(Cc4ccccc4)C3=O)c2cc1C (stereo unspecified)	M1 ag parental 17
Cc1ccc2cc(CN(Cc3cccs3)Cc3nnnn3CC3CCCO3)c(=O)[nH]c2c1 (stereo unspecified)	none
CC(Sc1ccc(Cl)cc1)C(=O)Nc1ccc(S(=O)(=O)N2CCOCC2)cc1 (stereo unspecified)	M5 ag 39
O=C(CCc1ccccc1)NNC(=S)NC(=O)c1ccccc1	none
COc1cccc(CN2CC(C(=O)N(C)C3CCOCC3)CCC2=O)c1 (stereo unspecified)	CHO-K1 Ca antag 30
Cc1ccc(S(=O)(=O)NCCCNc2ccc([N+](=O)[O-])cc2)cc1	M1 ag parental 20.6
CCC(C)NC(=O)C1c2ccccc2C(=O)N1Cc1ccc(OC)cc1OC (stereo unspecified)	none
c1cc2c(cc1Cn1cnnn1)OCO2	none
CCCCC(=O)NC(=S)NNC(=O)c1ccc(Cl)cc1Cl	M1 ag parental 26
CCCNC(=O)c1cc(C2CCCCN2C(=O)c2cc(OC)c(C)c(OC)c2)on1 (stereo unspecified)	CHO-K1 Ca antag 25
C=C[C@H]1CN2CC[C@H]1C[C@@H]2[C@@H](O)c1ccnc2ccc(OC)cc12	CHO-K1 Ca antag 25!
c1coc(CN(Cc2ccco2)c2ncnc3c2oc2ccccc23)c1	M5 antag 32
COc1ccccc1OCC(=O)NCc1cccs1	none
Cc1ccc(S(=O)(=O)N2CC=C(N)N2)cc1	none
O=C(O)c1ccc(N/N=C/c2ccc(-c3cccc(Cl)c3)o2)cc1	none
CC(Oc1ccccc1)C(=O)Nc1nnc(S(=O)(=O)N2CCCCCC2)s1 (stereo unspecified)	none
CC(C)c1ccc(N2C(=O)CSC23C(=O)N2CCCc4cccc3c42)cc1 (stereo unspecified)	M5 antag 48
O=C(CN1C(=O)c2ccccc2S1(=O)=O)NCc1ccc(F)cc1	CHO-K1 Ca antag 63
NC(=O)CSc1ncnc2c1nnn2Cc1ccc(F)cc1	none
Cc1nn(-c2ccccc2)c2sc(C(=O)O)cc12	none
CCN(CC#CCC(O)(c1ccccc1)C1CCCC1)C(C)C (stereo unspecified)	M5 antag 83
Cc1ccsc1C(=O)NNC(=O)Nc1ccc(Cl)c(Cl)c1	CHO-K1 Ca antag 29.1
O=C(CSc1nnc(CNC(=O)c2c(F)cccc2Cl)o1)NC1CCCCC1	none
CC(=O)Nc1cc2c(cc1Cl)-c1ccccc1C2	CHO-K1 Ca antag 26
O=C(NS(=O)(=O)Oc1cccc(F)c1)OC[C@@H]1CCCN2CCCCC12 (stereo partly specified)	none
O=C(Nc1ccc2snnc2c1)Nc1cccc2ccccc12	CHO-K1 Ca antag 29.1
O=C(O)c1ccc(-c2ccc(/C=N/Nc3ccc([N+](=O)[O-])cc3)o2)cc1	M5 antag 27.6, M5 ag 55.5
CCOC(=O)c1nnc(-c2ccccc2)nc1Sc1ccccc1Cl	M5 antag 29
CCCC(=O)Nc1ccc(C2C(=O)c3ccccc3C2=O)cc1	none
Cc1ccc(-n2cc(C(C)(C)C)[nH]c2=S)cc1	CHO-K1 Ca antag 25.6
CN(C)CCN1C(=O)C(=O)/C(=C(/O)c2ccc(F)cc2)C1c1ccccc1F (stereo unspecified)	M5 antag 29
CC(C)OCCCNc1ncnc2c1[nH]c1ccccc12	M5 antag 30, M1 ag parental 16
Cn1c(CC(=O)NN)c(Sc2ccccc2)c2ccccc21	none
Cn1c(=O)[nH]c(=O)c2c1nc(NCc1ccccc1)n2CCCc1ccccc1	CHO-K1 Ca antag 25.6
COc1ccc(NC(=O)CCN2CCN(S(=O)(=O)c3ccc(C(C)C)cc3)CC2)cc1	M1 ag parental 18
C=C[C@H]1CN2CCC1C[C@H]2[C@H](O)c1ccnc2ccc(OC)cc12 (stereo partly specified)	none
CCN1C/C(=C/c2ccc(N3CCOCC3)cc2)C(=O)/C(=C/c2ccc(N3CCOCC3)cc2)C1	M1 ag parental 34, CHO-K1 Ca antag 27
CCCc1c(-c2cccc(Br)c2)ncn1Cc1cccc(-c2ccccc2)c1	none (no result: M1 ag parental, M1 PAM parental, CHO-K1 Ca antag)
O=C(Nc1cccc([N+](=O)[O-])c1)c1cc2ccccc2cc1O	M1 ag parental 16
Cc1cccc(C=Nc2ccc3c4c(cccc24)CC3)c1O	M1 ag parental 15, M5 ag 34, CHO-K1 Ca antag 25
CCOc1ccc(CNC(=O)c2cccc(NC(=O)C3=C(C)OCCS3)c2)cc1	M5 antag 30
CCOc1ccccc1NC(=O)COC(=O)C1CCC1	none
CCOC(=O)c1cc(C(=O)c2cc(F)ccc2O)coc1=N	none
CN(Cc1ccccc1)c1ccc([N+](=O)[O-])cc1C(=O)O	none
O=C(Nc1ccccc1)NC1CS(=O)(=O)CC1O (stereo unspecified)	none
CCOc1ccc(Nc2nc(N)nc(CSC(=S)N3CCOCC3)n2)cc1	M5 antag 34
O=C(Cc1cccc2ccccc12)N/N=C/c1ccc(F)cc1	none
CCOc1ccccc1NC(=O)CSc1nnc(-c2ccccc2Cl)n1Cc1ccco1	none
CC(Sc1nc(N)cc(=O)[nH]1)C(=O)Nc1cccc(Cl)c1 (stereo unspecified)	none
COc1ccc(N(CC(=O)NCCC2=CCCCC2)S(=O)(=O)c2c(C)[nH]c(=O)[nH]c2=O)cc1	none
CCCC(=O)Nc1nc2n(n1)C(c1ccccc1)CC(=O)N2 (stereo unspecified)	none
O=C(NCCO[N+](=O)[O-])c1cccnc1	M5 antag 38
CN1C/C(=C\c2ccc(N3CCOCC3)cc2)C(=O)/C(=C/c2ccc(N3CCOCC3)cc2)C1	none
O=C(CN(C(=O)C1CSC(=O)C1)c1cccc(F)c1)NC1CCCC1 (stereo unspecified)	none
COc1ccccc1NCC(=O)N/N=C/c1sccc1C	none
COc1ccccc1C(=O)Nc1ccc2c(c1)nc1n2CCSC1	none
COc1cc(/C=C2/SC(=S)NC2=O)ccc1OS(=O)(=O)c1ccc(C)cc1	M5 antag 36, CHO-K1 Ca antag 25
